# According to ChEMBL document CHEMBL4033643, “Synthesis and in vitro antitumour activity of crassalactone D, its stereoisomers and novel cinnamic ester derivatives” (Eur J Med Chem, 2017):
# Activity calls are given as the source filed them. The calls are words filed in the database; no cut-off is given here.
# Legend:
# K562 [1] = experiment: Induction of apoptosis in human K562 cells assessed as increase in caspase 3 expression level by Western blot analysis; type: functional, cell-based
# Procedure, shortened: (§1)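 Western blot of treated K562 cells for Bcl-2, Bax, activated caspase 3 and cleaved PARP (85 kDa fragment). Blots developed by ECL, with band expression quantified by densitometry against an untreated control sample.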
# K562 [2] = experiment: Induction of apoptosis in human K562 cells assessed as gated early apoptotic cells by Annexin V-FITC/propidium iodide staining based flow cytometry (reference value: 3.18%); type: functional
# MRC5 = experiment: Cytotoxicity against human MRC5 cells assessed as reduction in cell viability after 72 hrs by MTT assay; type: cell-based; details: MRC5, 72 h
# K562 [3] = experiment: Induction of apoptosis in human K562 cells assessed as increase in cleaved PARP expression level by Western blot analysis; type: functional, cell-based; procedure, shortened: as §1
# K562 [4] = experiment: Cell cycle arrest in human K562 cells assessed as total cell levels at S phase at IC50 after 72 hrs by propidium iodide staining based flow cytometry (reference value: 36.49%); type: functional
# K562 [5] = experiment: Cytotoxicity against human K562 cells assessed as reduction in cell viability after 72 hrs by MTT assay; type: functional, cell-based; details: K562, 72 h
# K562 [6] = experiment: Cell cycle arrest in human K562 cells assessed as accumulation at G2/M phase at IC50 after 72 hrs by propidium iodide staining based flow cytometry (reference value: 19.01%); type: functional
# K562 [7] = experiment: Cell cycle arrest in human K562 cells assessed as total cell levels at G2/M phase at IC50 after 72 hrs by propidium iodide staining based flow cytometry (reference value: 14.31%); type: functional
# K562 [8] = experiment: Cell cycle arrest in human K562 cells assessed as accumulation at S phase at IC50 after 72 hrs by propidium iodide staining based flow cytometry (reference value: 41.03%); type: functional
# K562 [9] = experiment: Cell cycle arrest in human K562 cells assessed as total cell levels at G0/G1 phase at IC50 after 72 hrs by propidium iodide staining based flow cytometry (reference value: 39.97%); type: functional
# A549 = experiment: Cytotoxicity against human A549 cells assessed as reduction in cell viability after 72 hrs by MTT assay; type: functional, cell-based; details: A549, 72 h
# K562 [10] = experiment: Induction of apoptosis in human K562 cells assessed as total viable cells by Annexin V-FITC/propidium iodide staining based flow cytometry (reference value: 92.45%); type: functional
# Raji = experiment: Cytotoxicity against human Raji cells assessed as reduction in cell viability after 72 hrs by MTT assay; type: functional, cell-based
# K562 [11] = experiment: Cell cycle arrest in human K562 cells assessed as accumulation at sub G1 phase at IC50 after 72 hrs by propidium iodide staining based flow cytometry (reference value: 1.48%); type: functional
# K562 [12] = experiment: Cell cycle arrest in human K562 cells assessed as total cell levels at M4 phase at IC50 after 72 hrs by propidium iodide staining based flow cytometry (reference value: 0.50%); type: functional
# K562 [13] = experiment: Induction of apoptosis in human K562 cells assessed as increase in Bax expression level by Western blot analysis; type: functional, cell-based; procedure, shortened: as §1
# MDA-MB-231 = experiment: Cytotoxicity against human MDA-MB-231 cells assessed as reduction in cell viability after 72 hrs by MTT assay; type: functional, cell-based; details: MDA-MB-231, 72 h
# Jurkat = experiment: Cytotoxicity against human Jurkat cells assessed as reduction in cell viability after 72 hrs by MTT assay; type: functional, cell-based
# HL-60 = experiment: Cytotoxicity against human HL60 cells assessed as reduction in cell viability after 72 hrs by MTT assay; type: functional, cell-based; details: HL-60, 72 h
# MCF7 = experiment: Cytotoxicity against human MCF7 cells assessed as reduction in cell viability after 72 hrs by MTT assay; type: functional, cell-based; details: MCF7, 72 h
# K562 [14] = experiment: Induction of apoptosis in human K562 cells assessed as gated necrotic cells by Annexin V-FITC/propidium iodide staining based flow cytometry (reference value: 0.24%); type: functional
# K562 [15] = experiment: Induction of apoptosis in human K562 cells assessed as total necrotic cells by Annexin V-FITC/propidium iodide staining based flow cytometry (reference value: 0.23%); type: functional
# K562 [16] = experiment: Induction of apoptosis in human K562 cells assessed as decrease in Bcl-2 expression level by Western blot analysis; type: functional, cell-based; procedure, shortened: as §1
# HeLa = experiment: Cytotoxicity against human HeLa cells assessed as reduction in cell viability after 72 hrs by MTT assay; type: functional, cell-based
# K562 [17] = experiment: Induction of apoptosis in human K562 cells assessed as gated late apoptotic cells by Annexin V-FITC/propidium iodide staining based flow cytometry (reference value: 0.88%); type: functional
# K562 [18] = experiment: Cell cycle arrest in human K562 cells assessed as accumulation at G0/G1 phase at IC50 after 72 hrs by propidium iodide staining based flow cytometry (reference value: 38.48%); type: functional
# K562 [19] = experiment: Induction of apoptosis in human K562 cells assessed as gated viable cells by Annexin V-FITC/propidium iodide staining based flow cytometry (reference value: 95.78%); type: functional
# K562 [20] = experiment: Induction of apoptosis in human K562 cells assessed as total late apoptotic cells by Annexin V-FITC/propidium iodide staining based flow cytometry (reference value: 0.77%); type: functional
# K562 [21] = experiment: Potency index, ratio of doxorubicin IC50 to compound IC50 for human K562 cells; type: functional
# K562 [22] = experiment: Induction of apoptosis in human K562 cells assessed as total early apoptotic cells by Annexin V-FITC/propidium iodide staining based flow cytometry (reference value: 3.07%); type: functional
# K562 [23] = experiment: Induction of apoptosis in human K562 cells assessed as specific apoptosis by Annexin V-FITC/propidium iodide staining based flow cytometry; type: functional; set-up: concentration or dose not given beside the values
# K562 [24] = experiment: Induction of apoptosis in human K562 cells assessed as specific necrosis by Annexin V-FITC/propidium iodide staining based flow cytometry; type: functional; set-up: concentration or dose not given beside the values
Compound,Activity (K562 [1]),Activity (K562 [2]),IC50 (MRC5),Activity (K562 [3]),Activity (K562 [4]),IC50 (K562 [5]),Activity (K562 [6]),Activity (K562 [7]),Activity (K562 [8]),Activity (K562 [9]),IC50 (A549),Activity (K562 [10]),IC50 (Raji),Activity (K562 [11]),Activity (K562 [12]),Activity (K562 [13]),IC50 (MDA-MB-231),IC50 (Jurkat),IC50 (HL-60),IC50 (MCF7),other results
O=C1C=C[C@]2(C[C@H](O)[C@@H](c3ccccc3)O2)O1,Active,8.88%,> 100 µM,Active,47.93%,0.12 µM,6.86%,5.47%,59.02%,25.97%,29 µM,16.71%,2.34 µM,1.6%,1.26%,inactive,1.89 µM,0.21 µM,1.06 µM,11.6 µM,Activity (K562 [14]): 5.02%; Activity (K562 [15]): 1.21%; Activity (K562 [16]): Active; IC50 (HeLa): 0.34 µM; Activity (K562 [17]): 16.8%; Activity (K562 [18]): 32.52%; Activity (K562 [19]): 69.31%; Activity (K562 [20]): 4.05%; Ratio IC50 (K562 [21]): 2; Activity (K562 [22]): 2.14%; Activity (K562 [23]): 22.6%; Activity (K562 [24]): 1.08%
O=C1C=C[C@]2(C[C@H](OC(=O)/C=C/c3ccc([N+](=O)[O-])cc3)[C@@H](c3ccccc3)O2)O1,inactive,3.86%,> 100 µM,inactive,25.39%,5.64 µM,21.66%,20.35%,28.04%,43.62%,45.4 µM,92.65%,> 100 µM,2.13%,1.93%,Active,> 100 µM,31.2 µM,2.24 µM,8.58 µM,Activity (K562 [14]): 0.72%; Activity (K562 [15]): 0.71%; Activity (K562 [16]): inactive; IC50 (HeLa): 2.22 µM; Activity (K562 [17]): 0.87%; Activity (K562 [18]): 48.17%; Activity (K562 [19]): 94.55%; Activity (K562 [20]): 0.85%; Activity (K562 [22]): 3.78%; Activity (K562 [23]): 0.75%; Activity (K562 [24]): 3.4%
COc1ccc(/C=C/C(=O)O[C@H]2C[C@@]3(C=CC(=O)O3)O[C@H]2c2ccccc2)cc1,Active,1.42%,> 100 µM,Active,26.32%,1.02 µM,20.11%,18.76%,29.4%,42.31%,0.45 µM,91.77%,3.05 µM,3.23%,2.89%,inactive,2.69 µM,2.54 µM,2.25 µM,3.25 µM,Activity (K562 [14]): 2.44%; Activity (K562 [15]): 2.34%; Activity (K562 [16]): Active; IC50 (HeLa): 9.94 µM; Activity (K562 [17]): 0.29%; Activity (K562 [18]): 47.26%; Activity (K562 [19]): 95.84%; Activity (K562 [20]): 0.28%; Activity (K562 [22]): 1.36%; Activity (K562 [23]): 2.36%; Activity (K562 [24]): 1.6%
O=C1C=C[C@@]2(C[C@H](OC(=O)/C=C/c3ccc([N+](=O)[O-])cc3)[C@H](c3ccccc3)O2)O1,Active,69.6%,> 100 µM,Active,18.76%,2.22 µM,7.07%,6.42%,22.7%,24.92%,0.85 µM,11.93%,1.64 µM,40.08%,33.19%,inactive,1.25 µM,4.03 µM,4.36 µM,4.31 µM,Activity (K562 [14]): 2.29%; Activity (K562 [15]): 1.03%; Activity (K562 [16]): Active; IC50 (HeLa): 24.8 µM; Activity (K562 [17]): 1.62%; Activity (K562 [18]): 30.15%; Activity (K562 [19]): 26.49%; Activity (K562 [20]): 0.73%; Activity (K562 [22]): 31.35%; Activity (K562 [23]): 70.03%; Activity (K562 [24]): 1.76%
O=C1C=C[C@@]2(C[C@H](OC(=O)/C=C/c3ccccc3)[C@H](c3ccccc3)O2)O1,Active,50.03%,> 100 µM,Active,27.97%,4.65 µM,18.24%,12.13%,42.16%,18.23%,0.25 µM,24.8%,2.28 µM,12.49%,8.27%,inactive,3.64 µM,1.02 µM,9.65 µM,11.4 µM,Activity (K562 [14]): 8.36%; Activity (K562 [15]): 6.66%; Activity (K562 [16]): Active; IC50 (HeLa): 58.5 µM; Activity (K562 [17]): 10.47%; Activity (K562 [18]): 27.11%; Activity (K562 [19]): 31.14%; Activity (K562 [20]): 8.34%; Activity (K562 [22]): 39.85%; Activity (K562 [23]): 6.76%; Activity (K562 [24]): 28.29%
